Data on 18 molecules can be found in ChEMBL document CHEMBL1127464, “Inhibitors of HIV-1 proteinase containing 2-heterosubstituted 4-amino-3-hydroxy-5-phenylpentanoic acid: synthesis, enzyme inhibition, and antiviral activity” (J Med Chem, 1994).

Assay [1] concerns Human immunodeficiency virus 1. Put plainly: Antiviral activity by observing cytopathic effect induced by HIV-1 strain IIIB in de novo infected MT-4 cells. The assay is classed as functional, organism-based. Particulars: Human immunodeficiency virus 1, MT4. For orientation: Damage to the host cells serves as the signal in cytopathic effect assays.
Assay [2] addresses Human immunodeficiency virus type 1 protease (Human immunodeficiency virus 1, UniProt Q72874). Put plainly: Inhibitory constant against HIV-1 protease. In a few lines:
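HIV-1 proteinase expressed in E. coli JM 105 and purified to homogeneity. Initial rates were taken from the absorbance decrease at 298 nm. IC50 came from a fit of the initial velocities. Ki was derived from IC50 accounting for enzyme, substrate and Km. Mean of two determinations.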

For assay [3], the target named is T1, Cathepsin D (Homo sapiens, UniProt P07339). Put plainly: (§1) Selectivity for their inhibitory potency against human cathepsin D.
The subject of assay [4] is MT4. Put plainly: Antiviral activity by analysis of p24 antigen concentration for HIV-1 strain IIIB in de novo infected MT-4 cells. The assay is classed as functional, cell-based. The note with it: Homo sapiens.
The next assay addresses Pepsin A (Sus scrofa, UniProt P00791). Put plainly: Selectivity for their inhibitory potency against porcine pepsin. Put shortly:
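Porcine pepsin assayed in 0.1 M glycine–HCl, pH 2.0, with 0.5% hemoglobin substrate and [14C]methylhemoglobin tracer.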

The next assay deals with T2, Renin (Homo sapiens, UniProt P00797).
T2 sequence (P00797 whole entry): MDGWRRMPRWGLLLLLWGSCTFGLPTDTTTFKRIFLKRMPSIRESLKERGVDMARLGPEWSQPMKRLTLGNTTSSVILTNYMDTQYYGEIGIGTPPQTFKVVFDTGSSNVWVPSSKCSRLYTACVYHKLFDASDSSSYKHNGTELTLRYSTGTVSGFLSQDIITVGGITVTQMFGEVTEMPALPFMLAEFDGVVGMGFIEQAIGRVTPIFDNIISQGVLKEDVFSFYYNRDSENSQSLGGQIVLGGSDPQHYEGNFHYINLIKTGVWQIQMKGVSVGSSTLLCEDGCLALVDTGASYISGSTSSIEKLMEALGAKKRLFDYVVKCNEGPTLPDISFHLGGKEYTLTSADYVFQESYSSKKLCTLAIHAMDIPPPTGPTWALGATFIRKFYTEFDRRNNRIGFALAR
Put plainly: Selectivity for their inhibitory potency against human renin.

Assay [5] has as its system MT4. Put plainly: Antiviral activity by analysis of p26 antigen concentration for HIV-2 strain EHO, replication in MT-4 cells. The assay is classed as functional, cell-based. The note with it: Homo sapiens.
For assay [6], the target named is T1, Cathepsin D. Described as §1. The assay is classed as functional.

Molecules are shown by their SMILES.

T1 sequence (P07339 65-162 limits assumed): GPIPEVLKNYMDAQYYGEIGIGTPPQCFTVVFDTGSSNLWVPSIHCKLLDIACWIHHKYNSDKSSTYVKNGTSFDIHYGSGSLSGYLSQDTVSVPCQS
T1 sequence (P07339 169-412 limits assumed): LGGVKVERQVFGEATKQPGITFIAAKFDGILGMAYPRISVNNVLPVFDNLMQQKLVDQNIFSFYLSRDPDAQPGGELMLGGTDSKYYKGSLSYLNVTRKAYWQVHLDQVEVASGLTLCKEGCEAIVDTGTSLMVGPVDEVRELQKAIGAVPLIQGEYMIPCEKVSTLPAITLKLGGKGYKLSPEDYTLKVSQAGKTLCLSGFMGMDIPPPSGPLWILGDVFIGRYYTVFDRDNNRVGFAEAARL
Sequence of Pepsin A (P00791 whole entry): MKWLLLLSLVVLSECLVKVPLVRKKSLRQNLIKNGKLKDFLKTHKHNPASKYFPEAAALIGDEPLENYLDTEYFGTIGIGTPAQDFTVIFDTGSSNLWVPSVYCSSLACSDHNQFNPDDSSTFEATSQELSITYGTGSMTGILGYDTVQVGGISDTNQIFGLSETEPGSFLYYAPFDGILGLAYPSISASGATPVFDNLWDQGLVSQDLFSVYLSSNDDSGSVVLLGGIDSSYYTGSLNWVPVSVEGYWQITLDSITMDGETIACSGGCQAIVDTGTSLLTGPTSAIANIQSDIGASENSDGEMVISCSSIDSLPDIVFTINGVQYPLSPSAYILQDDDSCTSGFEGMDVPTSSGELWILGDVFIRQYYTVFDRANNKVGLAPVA

As a reminder, the IC50 is the concentration that gives 50% inhibition. Higher therefore signals weaker potency in that assay. As a reminder, the Ki is a measure of affinity in units of concentration, obtained from inhibition or displacement. Low readings indicate higher affinity, high ones lower affinity. `CC(C)[C@H](NC(=O)[C@H](NCc1ccccc1)[C@H](O)[C@H](Cc1ccccc1)NC(=O)[C@H](C)NC(=O)OCc1ccccc1)C(=O)NCc1ccccc1`: the IC50 in assay [1] was more than 3 µM. For the same molecule, the inhibitory constant (Ki) in assay [2] was found to be 0.034 µM.
On to `CC(C)[C@H](NC(=O)OC(C)(C)C)C(=O)N[C@@H](Cc1ccccc1)[C@@H](O)[C@@H](NCc1ccccc1)C(=O)N[C@H](C(=O)NCc1ccccc1)C(C)C`, for which the half-inhibitory concentration (IC50) in assay [1] is more than 3 µM. In assay [2], the Ki worked out at 0.215 µM.
On to `COc1ccc(CN[C@@H](C(=O)N[C@H](C(=O)NCc2nc3ccccc3[nH]2)C(C)C)[C@H](O)[C@H](Cc2ccccc2)NC(=O)[C@@H](NC(=O)CCc2ccc(O)cc2)C(C)(C)C)cc1`, for which the 50% inhibitory concentration (IC50) against Cathepsin D [3] is more than 10 µM; in the assay with MT4 [4], 0.021 µM; in assay [1], 0.096 µM; against Pepsin A it was more than 10 µM; on Renin, more than 10 µM. This molecule also registered a Ki in assay [2] of 0.013 µM.
Turning to `CC(C)C[C@H](NC(=O)[C@H](NCc1ccccc1)[C@H](O)[C@H](Cc1ccccc1)NC(=O)[C@@H](NC(=O)OCc1ccccc1)C(C)C)C(=O)NCc1ccccc1`, the IC50 in assay [1] is more than 3 µM. The molecule also displayed an inhibition constant Ki in assay [2] of 0.044 µM.
On the same counts, the results for `CC(C)[C@H](NC(=O)OCc1ccccc1)C(=O)N[C@@H](Cc1ccccc1)[C@@H](O)[C@@H](NCc1ccc(Cl)cc1)C(=O)N[C@H](C(=O)NCc1nc2ccccc2[nH]1)C(C)C` are 0.12 µM and 0.0061 µM.
In the case of `COc1ccc(CN[C@@H](C(=O)N[C@H](C(=O)NCc2ccccc2)C(C)C)[C@H](O)[C@H](Cc2ccccc2)NC(=O)[C@@H](NC(=O)OCc2ccccc2)C(C)C)cc1`, the half-inhibitory concentration (IC50) on Cathepsin D [3] is 0.11 µM; in the assay with MT4 [4] it was 0.132 µM; in the assay on MT4 [5], 0.81 µM; in assay [1] it was 0.32 µM; against Pepsin A, more than 10 µM; against Renin, more than 10 µM. The same molecule showed a Ki in assay [2] of 0.0074 µM.
In assay [1], `CC(C)[C@H](NC(=O)OCc1ccccc1)C(=O)N[C@@H](Cc1ccccc1)[C@@H](O)[C@@H](NCc1ccccc1)C(=O)N[C@H](C(=O)NCc1nc2ccccc2[nH]1)C(C)C` came in with an IC50 of 0.14 µM. The molecule further returned an inhibition constant (Ki) in assay [2] of 0.013 µM.
Take `CC(C)[C@H](NC(=O)[C@H](NCc1ccccc1)[C@H](O)[C@H](Cc1ccccc1)NC(=O)[C@@H](NC(=O)OCc1ccccc1)C(C)(C)C)C(=O)NCc1ccccc1`: the IC50 at Cathepsin D [3] was 0.06 µM; in the assay on MT4 [4], 0.093 µM; in the assay with MT4 [5] it was 1.4 µM; in assay [1], 0.32 µM; against Pepsin A it was more than 10 µM; on Renin, more than 10 µM. This molecule also showed an inhibition constant (Ki) in assay [2] of 0.0092 µM.
As to `CC(C)[C@H](NC(=O)OCc1ccccc1)C(=O)N[C@@H](Cc1ccccc1)[C@@H](O)[C@@H](NCCc1c[nH]c2ccccc12)C(=O)N[C@H](C(=O)NCc1ccccc1)C(C)C`, the 50% inhibitory concentration (IC50) in assay [1] is more than 3 µM. For the same molecule, in assay [2], the inhibitory constant (Ki) was 0.061 µM.
For `CC(C)[C@H](NC(=O)OCc1ccccc1)C(=O)N[C@@H](Cc1ccccc1)[C@@H](O)[C@@H](Nc1ccc(-c2ccccc2)cc1)C(=O)N[C@H](C(=O)NCc1ccccc1)C(C)C` the same measures were more than 3 µM and 0.059 µM.
As for `CC(C)[C@H](NC(=O)c1ccc2ccccc2n1)C(=O)N[C@@H](Cc1ccccc1)[C@@H](O)[C@@H](NCc1ccccc1)C(=O)N[C@H](C(=O)NCc1ccccc1)C(C)C`, the IC50 in assay [1] amounted to 1.61 µM. The same molecule displayed a Ki in assay [2] of 0.0102 µM.
Regarding `CC(C)[C@H](NC(=O)[C@H](NCc1ccc(Cl)cc1)[C@H](O)[C@H](Cc1ccccc1)NC(=O)[C@@H](NC(=O)OCc1ccccc1)C(C)(C)C)C(=O)NCc1nc2ccccc2[nH]1`, the IC50 is 1.8 µM on Cathepsin D [3]; 0.0113 µM in the assay with MT4 [4]; 0.24 µM in the assay with MT4 [5]; 0.034 µM in assay [1]; more than 10 µM on Pepsin A; more than 10 µM against Renin. Also, the Ki in assay [2] came to 0.0075 µM.
Consider `CC(C)[C@H](NC(=O)CCc1nc2ccccc2[nH]1)C(=O)N[C@@H](Cc1ccccc1)[C@@H](O)[C@@H](NCc1ccccc1)C(=O)N[C@H](C(=O)NCc1ccccc1)C(C)C`, for which it took 0.18 µM to reach half-maximal inhibition in assay [1] (IC50). The same molecule came in with a Ki in assay [2] of 0.0099 µM.
Regarding `COc1ccc(CN[C@@H](C(=O)N[C@H](C(=O)NCc2nc3ccccc3[nH]2)C(C)C)[C@H](O)[C@H](Cc2ccccc2)NC(=O)[C@@H](NC(=O)OCc2ccccc2)C(C)C)cc1`, the 50% inhibitory concentration (IC50) against Cathepsin D [3] was 0.38 µM; in the assay on MT4 [4] it was 0.0097 µM; in the assay on MT4 [5], 0.46 µM; in assay [1] it was 0.025 µM; against Pepsin A, more than 10 µM; against Renin, more than 10 µM. The affinity in assay [2] corresponds to a Ki of 0.0034 µM.
For `CC(C)[C@H](NC(=O)OCc1ccccc1)C(=O)N[C@@H](Cc1ccccc1)[C@@H](O)[C@@H](NCc1ccccc1)C(=O)N[C@H](C(=O)NCc1ccccc1)C(C)C`, the IC50 was 0.035 µM against Cathepsin D [6]; 0.315 µM in the assay on MT4 [4]; more than 3 µM in the assay on MT4 [5]; 0.58 µM in assay [1]; more than 10 µM at Pepsin A; more than 10 µM on Renin. In assay [2], this molecule showed a Ki of 0.0061 µM.
In the case of `COc1ccc(CN[C@@H](C(=O)N[C@H](C(=O)NCc2nc3ccccc3[nH]2)C(C)C)[C@H](O)[C@H](Cc2ccccc2)NC(=O)[C@@H](NC(=O)C(C)Oc2ccccc2)C(C)(C)C)cc1` (stereo not given in full), the 50% inhibitory concentration (IC50) was 2 µM against Cathepsin D [3]; 0.0079 µM in the assay with MT4 [4]; 0.47 µM in the assay on MT4 [5]; 0.038 µM in assay [1]; more than 10 µM at Pepsin A; more than 10 µM against Renin. Besides, the affinity in assay [2], expressed as Ki, was 0.006 µM.
Consider `COc1ccc(CN[C@@H](C(=O)N[C@H](C(=O)NCc2nc3ccccc3[nH]2)C(C)C)[C@H](O)[C@H](Cc2ccccc2)NC(=O)[C@@H](NC(=O)OCc2ccccc2)C(C)(C)C)cc1`, for which the 50% inhibitory concentration (IC50) against Cathepsin D [3] is 1 µM; in the assay on MT4 [4] it was 0.0054 µM; with MT4 [5] it was 0.385 µM; in assay [1], 0.014 µM; at Pepsin A, more than 10 µM; against Renin, more than 10 µM. The Ki in assay [2] is 0.0046 µM.
Consider `CC(C)[C@H](NC(=O)OCc1ccccc1)C(=O)N[C@@H](Cc1ccccc1)[C@@H](O)[C@@H](NCc1ccccc1)C(=O)N[C@@H](C(=O)NCc1ccccc1)C(C)(C)C.CC(C)[C@H](NC(=O)OCc1ccccc1)C(=O)N[C@@H](Cc1ccccc1)[C@@H](O)[C@@H](NCc1ccccc1)C(=O)N[C@H](C(=O)NCc1ccccc1)C(C)(C)C` (stereo in doubt; 33(4:1)), for which, in assay [1], the IC50 is more than 3 µM. Also, the Ki in assay [2] is more than 3 µM.
